From ChEMBL document CHEMBL1127319, “CNAD: a potent and specific inhibitor of alcohol dehydrogenase” (J Med Chem, 1994) come the findings set out here.

Substrate in this data set: NC(=O)c1ccc[n+]([C@@H]2O[C@H](COP(=O)([O-])OP(=O)(O)OC[C@H]3O[C@@H](n4cnc5c(N)ncnc54)[C@H](O)[C@@H]3O)[C@@H](O)[C@H]2O)c1
The experiment in a line: Michaelis-Menten constant against mammalian liver alcohol dehydrogenase (ADH). The following applies: Equus caballus. The method in brief: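 NAD is varied and the A340 increase from NADH formation is monitored (ε 6.22 mM-1 cm-1). Buffers differ by enzyme: ADH in 0.1 M phosphate, pH 8.0, with ethanol 1.2 mM; GDH in 0.1 M phosphate, pH 7.0, with 10 μM EDTA; LDH and MDH in 0.05 M Tris-HCl, pH 9.0. At least duplicate.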

B1: Alcohol dehydrogenase 1A (Homo sapiens), P07327 (protein)
chain: MSTAGKVIKCKAAVLWELKKPFSIEEVEVAPPKAHEVRIKMVAVGICGTDDHVVSGTMVTPLPVILGHEAAGIVESVGEGVTTVKPGDKVIPLAIPQCGKCRICKNPESNYCLKNDVSNPQGTLQDGTSRFTCRRKPIHHFLGISTFSQYTVVDENAVAKIDAASPLEKVCLIGCGFSTGYGSAVNVAKVTPGSTCAVFGLGGVGLSAIMGCKAAGAARIIAVDINKDKFAKAKELGATECINPQDYKKPIQEVLKEMTDGGVDFSFEVIGRLDTMMASLLCCHEACGTSVIVGVPPDSQNLSMNPMLLLTGRTWKGAILGGFKSKECVPKLVADFMAKKFSLDALITHVLPFEKINEGFDLLHSGKSIRTILMF
One may read the Km as the substrate concentration at which the rate is half of its maximum. As for B1, the Km was found to be 25 µM.
